Calls of active or inactive are those of the source. The rule behind the calls is not given here.
Columns and labels:
Assay type in all cases: cell-based
[1] = system: A549; assay: Cytotoxicity against human A549 cells after 48 hrs; details: a549, 48 h
[2] = system: A549; assay: Inhibition of Vesicular stomatitis virus envelope glycoprotein-mediated viral entry into human A549 cells after 48 hrs postinfection by luminometric analysis
In short: (§1)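 A549 cells seeded at 5 × 10⁴ per well; test compounds added 15 min before HIV-luc pseudovirions bearing the H5N1 HA (Qinghai or Viet Nam strain) or VSV-G envelope, then incubated. Pseudovirion supernatants were filtered and used directly for infection.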

[3] = Inhibition of Influenza A virus (A/Viet Nam/1203/2004(H5N1)) hemagglutininin-mediated viral entry into human A549 cells after 48 hrs postinfection by luminometric analysis; in short: as §1
[4] = Inhibition of Influenza A virus (A/Bar-headed Goose/Qinghai/59/05(H5N1)) hemagglutininin-mediated viral entry into human A549 cells after 48 hrs postinfection by luminometric analysis; in short: as §1

Row | SMILES | Activity [1] | inhibition [2] | IC50 [3] | IC50 [4]
1 | CO[C@@H]1[C@@H](O)[C@H](C)O[C@@H](O[C@H]2[C@H](O[C@H]3CC[C@@]4(C)[C@H](C3)[C@@H](O)C[C@@H]3[C@@H]4CC[C@]4(C)[C@@H]5[C@H](C[C@@H]34)O[C@]3(CC[C@@H](C)CO3)[C@H]5C)O[C@H](CO)[C@@H](O[C@@H]3O[C@@H](C)[C@H](O)[C@@H](OC)[C@H]3O)[C@@H]2O)[C@@H]1O | Non-toxic | inactive | 16 µM | 28 µM
2 | CCS[C@@H]1O[C@H](CO)[C@@H](O[C@@H]2O[C@@H](C)[C@H](O)[C@@H](O)[C@H]2O)[C@H](O)[C@H]1O[C@@H]1O[C@@H](C)[C@H](O)[C@@H](O)[C@H]1O | Non-toxic | inactive | > 50 µM | > 50 µM
3 | CC(=O)O[C@H]1C[C@@H]2[C@H](CC[C@]3(C)[C@@H]4[C@H](C[C@@H]23)O[C@]2(CC[C@@H](C)CO2)[C@H]4C)[C@@]2(C)CC[C@H](O[C@@H]3O[C@H](CO)[C@@H](O[C@@H]4O[C@@H](C)[C@H](O)[C@@H](O)[C@H]4O)[C@H](O)[C@H]3O[C@@H]3O[C@@H](C)[C@H](O)[C@@H](O)[C@H]3O)C[C@H]12 | Non-toxic | inactive | 9.3 µM | 7.6 µM
4 | C[C@@H]1CC[C@@]2(OC1)O[C@H]1C[C@H]3[C@@H]4CC(=O)[C@H]5C[C@@H](O[C@@H]6O[C@H](CO)[C@@H](O[C@@H]7O[C@@H](C)[C@H](O)[C@@H](O)[C@H]7O)[C@H](O)[C@H]6O[C@@H]6O[C@@H](C)[C@H](O)[C@@H](O)[C@H]6O)CC[C@]5(C)[C@H]4CC[C@]3(C)[C@H]1[C@@H]2C | Non-toxic | inactive | 12 µM | 20 µM
5 | C[C@@H]1CC[C@@]2(OC1)O[C@H]1C[C@H]3[C@@H]4C[C@H](O)[C@H]5C[C@@H](O)CC[C@]5(C)[C@H]4CC[C@]3(C)[C@H]1[C@@H]2C [CHLOROGENIN] | – | – | > 50 µM | > 50 µM
6 | CO[C@@H]1[C@@H](O)[C@@H](O)[C@H](O[C@H]2[C@H](O[C@H]3CC[C@@]4(C)[C@H](C3)[C@@H](O)C[C@@H]3[C@@H]4CC[C@]4(C)[C@@H]5[C@H](C[C@@H]34)O[C@]3(CC[C@@H](C)CO3)[C@H]5C)O[C@H](CO)[C@@H](O[C@@H]3O[C@@H](C)[C@H](OC)[C@@H](O)[C@H]3O)[C@@H]2O)O[C@H]1C | Non-toxic | inactive | 24 µM | –
7 | C[C@@H]1CC[C@@]2(OC1)O[C@H]1C[C@H]3[C@@H]4C[C@@H](O)[C@H]5C[C@@H](O[C@@H]6O[C@H](CO)[C@@H](O[C@@H]7O[C@@H](C)[C@H](O)[C@@H](O)[C@H]7O)[C@H](O)[C@H]6O[C@@H]6O[C@@H](C)[C@H](O)[C@@H](O)[C@H]6O)CC[C@]5(C)[C@H]4CC[C@]3(C)[C@H]1[C@@H]2C | Non-toxic | inactive | 11 µM | 18 µM
8 | C[C@@H]1O[C@@H](O[C@H]2[C@H](O)[C@@H](O[C@@H]3O[C@@H](C)[C@H](O)[C@@H](O)[C@H]3O)C(O)O[C@@H]2CO)[C@H](O)[C@H](O)[C@H]1O (some centres not stated) [CHACOTRIOSE] | Non-toxic | inactive | > 50 µM | > 50 µM
9 | CO[C@H]1[C@H](O[C@H]2[C@H](O[C@H]3CC[C@@]4(C)[C@H](C3)[C@@H](O)C[C@@H]3[C@@H]4CC[C@]4(C)[C@@H]5[C@H](C[C@@H]34)O[C@]3(CC[C@@H](C)CO3)[C@H]5C)O[C@H](CO)[C@@H](O[C@@H]3O[C@@H](C)[C@H](O)[C@@H](O)[C@H]3OC)[C@@H]2O)O[C@@H](C)[C@H](O)[C@H]1O | Non-toxic | inactive | 15 µM | 31 µM
10 | C[C@@H]1CC[C@@]2(OC1)O[C@H]1C[C@H]3[C@@H]4C[C@H](O[C@@H]5O[C@@H](C)[C@H](O)[C@@H](O)[C@H]5O)[C@H]5C[C@@H](O[C@@H]6O[C@H](CO)[C@@H](O[C@@H]7O[C@@H](C)[C@H](O)[C@@H](O)[C@H]7O)[C@H](O)[C@H]6O[C@@H]6O[C@@H](C)[C@H](O)[C@@H](O)[C@H]6O)CC[C@]5(C)[C@H]4CC[C@]3(C)[C@H]1[C@@H]2C | Non-toxic | inactive | > 50 µM | > 50 µM
11 | C[C@@H]1CC[C@@]2(OC1)O[C@H]1C[C@H]3[C@@H]4C[C@H](O)[C@H]5C[C@@H](O[C@@H]6O[C@H](CO)[C@@H](O[C@@H]7O[C@@H](C)[C@H](O)[C@@H](O)[C@H]7O)[C@H](O)[C@H]6O[C@@H]6O[C@@H](C)[C@H](O)[C@@H](O)[C@H]6O)CC[C@]5(C)[C@H]4CC[C@]3(C)[C@H]1[C@@H]2C | Non-toxic | inactive | 7.8 µM | 7.2 µM
12 | C[C@@H]1CC[C@@]2(OC1)O[C@H]1C[C@H]3[C@@H]4C[C@H](O)[C@H]5C[C@@H](O[C@@H]6O[C@H](CO)[C@@H](O[C@@H]7OC[C@H](O)[C@H](O)[C@H]7O)[C@H](O)[C@H]6O[C@@H]6OC[C@H](O)[C@H](O)[C@H]6O)CC[C@]5(C)[C@H]4CC[C@]3(C)[C@H]1[C@@H]2C | Non-toxic | inactive | > 50 µM | > 50 µM
13 | COC[C@H]1O[C@@H](O[C@H]2CC[C@@]3(C)[C@H](C2)[C@@H](O)C[C@@H]2[C@@H]3CC[C@]3(C)[C@@H]4[C@H](C[C@@H]23)O[C@]2(CC[C@@H](C)CO2)[C@H]4C)[C@H](O[C@@H]2O[C@@H](C)[C@H](O)[C@@H](O)[C@H]2O)[C@@H](O)[C@@H]1O[C@@H]1O[C@@H](C)[C@H](O)[C@@H](O)[C@H]1O | Non-toxic | inactive | 9 µM | 12 µM
14 | CO[C@@H]1[C@@H](O[C@@H]2O[C@@H](C)[C@H](O)[C@@H](O)[C@H]2O)[C@H](O[C@H]2CC[C@@]3(C)[C@H](C2)[C@@H](O)C[C@@H]2[C@@H]3CC[C@]3(C)[C@@H]4[C@H](C[C@@H]23)O[C@]2(CC[C@@H](C)CO2)[C@H]4C)O[C@H](CO)[C@H]1O[C@@H]1O[C@@H](C)[C@H](O)[C@@H](O)[C@H]1O | Non-toxic | inactive | 13 µM | 25 µM
15 | COC(=O)[C@]12CC[C@@H](C)[C@H](C)[C@H]1C1=CC[C@@H]3[C@@]4(C)CC[C@H](O[C@@H]5O[C@H](CO)[C@@H](O[C@@H]6O[C@@H](C)[C@H](O)[C@@H](O)[C@H]6O)[C@H](O)[C@H]5O[C@@H]5O[C@@H](C)[C@H](O)[C@@H](O)[C@H]5O)C(C)(C)[C@@H]4CC[C@@]3(C)[C@]1(C)CC2 | Non-toxic | inactive | 8.5 µM | 6 µM

Reference: ChEMBL document CHEMBL2046336, “Structure-activity relationships of saponin derivatives: a series of entry inhibitors for highly pathogenic H5N1 influenza virus” (Eur J Med Chem, 2012)
